Target: V-type proton ATPase subunit B, brain isoform (Bos taurus) (UniProt P31408)
Test: Inhibition of V-ATPase-driven proton transport in membrane vesicles derived from bovine chromaffin granules (bCG); Potency ratio expressed as IC50 of compound/IC50 of baf A1
Method in brief: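 Proton transport in bovine chromaffin granule inside-out vesicles, read by acridine orange (5 μM) fluorescence quench with 1 mM Na₂ATP, pH 7.4. IC50 from ≥3 duplicated doses by four-parameter logistic fit. Each IC50 is divided by the bafilomycin A₁ IC50 from the same experiment, to correct for membrane batch and protein level.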

Sequence of V-type proton ATPase subunit B, brain isoform (Bos taurus) (P31408 whole entry, canonical isoform): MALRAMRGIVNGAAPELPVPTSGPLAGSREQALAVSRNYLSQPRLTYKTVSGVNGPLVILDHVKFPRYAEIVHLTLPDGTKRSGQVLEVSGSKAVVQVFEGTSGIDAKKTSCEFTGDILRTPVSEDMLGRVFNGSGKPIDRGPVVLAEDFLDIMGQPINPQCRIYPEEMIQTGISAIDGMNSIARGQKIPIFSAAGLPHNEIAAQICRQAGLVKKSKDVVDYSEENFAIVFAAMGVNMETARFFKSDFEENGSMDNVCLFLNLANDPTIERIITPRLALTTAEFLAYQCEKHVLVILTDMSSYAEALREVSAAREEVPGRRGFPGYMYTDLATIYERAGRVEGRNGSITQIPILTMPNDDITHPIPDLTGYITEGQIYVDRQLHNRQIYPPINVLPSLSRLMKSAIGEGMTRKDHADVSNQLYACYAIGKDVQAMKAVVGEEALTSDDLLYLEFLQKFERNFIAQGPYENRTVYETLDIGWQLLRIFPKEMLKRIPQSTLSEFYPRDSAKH

For `CO/C1=C\C(C)=C\[C@@H](C)[C@@H](O)[C@@H](C)C/C(C)=C/C=C/[C@H](OC)[C@@H]([C@@H](C)[C@@H](O)[C@H](C)[C@@]2(O)C[C@@H](NC3CCCCC3)[C@H](C)[C@@H](C(C)C)O2)OC1=O`, the Potency ratio was 9.2.

In the case of `CO/C1=C\C(C)=C\[C@@H](C)[C@@H](O)[C@@H](C)C/C(C)=C/C=C/[C@H](OC)[C@@H]([C@@H](C)[C@@H](O)[C@H](C)[C@@]2(O)C[C@@H](OC)[C@H](C)[C@@H](C(C)C)O2)OC1=O`, the Potency ratio is reported as 1.2.

Work on `C/C=C/CC(O)[C@@H](C)[C@H](O)[C@H](C)[C@H]1OC(=O)/C(OC)=C/C(C)=C/[C@@H](C)[C@@H](O)[C@@H](C)C/C(C)=C/C=C/[C@@H]1OC` (some centres not stated) yielded a Potency ratio of 2.6.

`COC(=O)/C(=C/C(C)=C/[C@@H](C)[C@@H](O)[C@@H](C)C/C(C)=C/C=C/[C@H](OC)[C@H](O)[C@@H](C)[C@@H](O)[C@H](C)[C@@]1(O)C[C@@H](O)[C@H](C)[C@@H](C(C)C)O1)OC` gave a Potency ratio of 330.

`CO/C1=C\C(C)=C\[C@@H](C)C(=O)[C@@H](C)C/C(C)=C/C=C/[C@H](OC)[C@@H]([C@@H](C)[C@@H](O)[C@H](C)[C@@]2(O)CC(=O)[C@H](C)[C@@H](C(C)C)O2)OC1=O` was tested, and the Potency ratio was 112.

`CO/C1=C\C(C)=C\[C@@H](C)[C@@H](O)[C@@H](C)C/C(C)=C/C=C/[C@H](OC)[C@@H]([C@@H](C)[C@@H](O)[C@H](C)[C@@]2(O)C[C@@H](O)[C@H](C)[C@@H](C(C)C)O2)OC1=O` gave a Potency ratio of 1.

With `CO/C1=C\C(C)=C\[C@@H](C)[C@@H](O)[C@@H](C)C/C(C)=C/C=C/[C@H](OC)[C@@H]([C@@H](C)[C@@H](O)[C@H](C)[C@@]2(OC)C[C@@H](O)[C@H](C)[C@@H](C(C)C)O2)OC1=O` the Potency ratio was 1.4.

In the case of `CO/C1=C\C(C)=C\[C@@H](C)[C@@H](O)[C@@H](C)C/C(C)=C/C=C/[C@H](OC)[C@@H]([C@@H](C)[C@@H](O)[C@H](C)C(O)C[C@H](O)[C@H](C)C(O)C(C)C)OC1=O` (some centres not stated), the Potency ratio is reported as 8.2.

In the case of `CCCO[C@@H]1C[C@](OC)([C@@H](C)[C@H](O)[C@H](C)[C@H]2OC(=O)/C(OC)=C/C(C)=C/[C@@H](C)[C@@H](O)[C@@H](C)C/C(C)=C/C=C/[C@@H]2OC)O[C@H](C(C)C)[C@H]1C`, the Potency ratio is reported as 5.

Work on `CO/C1=C\C(C)=C\[C@@H](C)C(=O)[C@@H](C)C/C(C)=C/C=C/[C@H](OC)[C@@H]([C@@H](C)[C@@H](O)[C@H](C)[C@@]2(O)C[C@@H](O)[C@H](C)[C@@H](C(C)C)O2)OC1=O` yielded a Potency ratio of 32.

For `CO/C1=C\C(C)=C\[C@@H](C)[C@@H](O)[C@@H](C)C/C(C)=C/C=C/[C@H](OC)[C@@H]([C@@H](C)[C@@H](O)[C@H](C)[C@@]2(O)CC(=O)[C@H](C)[C@@H](C(C)C)O2)OC1=O`, the Potency ratio was 2.2.

In the case of `CO/C1=C\C(C)=C\[C@@H](C)[C@@H](O)[C@@H](C)C/C(C)=C/C=C/[C@H](OC)[C@@H]([C@@H](C)[C@@H](O)[C@H](C)C(=O)/C=C/[C@H](C)C(O)C(C)C)OC1=O` (some centres not stated), the Potency ratio is reported as 15.

`COC1/C=C(\C)C[C@@H](C)[C@@H](O)[C@@H](C)CC(C)/C=C/CC(OC)[C@@H]([C@@H](C)[C@@H](O)[C@H](C)[C@@]2(O)C[C@@H](O)[C@H](C)[C@@H](C(C)C)O2)OC1=O` (some centres not stated) was tested, and the Potency ratio was 2110.

Molecule `CO/C1=C\C(C)=C\[C@@H](C)[C@@H](O)[C@@H](C)C/C(C)=C/C=C/[C@H](OC)[C@@H]([C@@H](C)[C@@H](O)[C@H](C)[C@@]2(O)C[C@@H](N3CCCCC3)[C@H](C)[C@@H](C(C)C)O2)OC1=O` has a Potency ratio of 6.7.

For `C/C=C/CC(=O)[C@@H](C)[C@H](O)[C@H](C)[C@H]1OC(=O)/C(OC)=C/C(C)=C/[C@@H](C)[C@@H](O)[C@@H](C)C/C(C)=C/C=C/[C@@H]1OC`, the Potency ratio was 21.

`CCO[C@@H]1C[C@](O)([C@@H](C)[C@H](O)[C@H](C)[C@H]2OC(=O)/C(OC)=C/C(C)=C/[C@@H](C)[C@@H](O)[C@@H](C)C/C(C)=C/C=C/[C@@H]2OC)O[C@H](C(C)C)[C@H]1C` gave a Potency ratio of 1.2.

With `CO/C1=C\C(C)=C\C(C)C(=O)[C@@H](C)C/C(C)=C/C=C/C(OC)[C@@H]([C@@H](C)C(=O)[C@H](C)C2=CC(=O)[C@H](C)[C@@H](C(C)C)O2)OC1=O` (some centres not stated) the Potency ratio was 3050.
